Data set [1] is described as follows: Association constant of hematin-aminoquinoline complex formation reported by spectrophotometric titration in aqueous dimethyl sulfoxide(DMSO) at pH 7.5. The following applies: buffer. It is filed as ADME. A digest of the protocol: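 Spectrophotometric titration of monomeric hematin with aminoquinoline, fitted to 1:1 complex formation. Run at 25 °C, pH 7.5, in 40% aqueous DMSO with 20 mM HEPES. Reported as log K, the average of three independent measurements ± 1 SEM.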

Data set [2] in a line: Acid dissociation constant of the tertiary ammonium group. The following applies: read-out: pKa2. It is filed as ADME. A digest of the protocol:
(§1)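 Glass-electrode potentiometric titration under nitrogen at 25 °C in 0.15 M NaCl background electrolyte. Data were fitted to give two pKa values per aminoquinoline. Reported values are the average of three independent measurements, with error given as 1 SD.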

Data set [3] can be described thus: Acid dissociation constant of the quinolinium cation. The data set is classed as ADME. The following applies: read-out: pKa1. A digest of the protocol: as §1
A further data set relates to Plasmodium falciparum. Put plainly: In vitro antiplasmodial activity against chloroquine-sensitive Plasmodium falciparum D10. It is filed as functional, organism-based.
Data set [4] in a line: Normalised IC50 was measured. The data set is classed as functional. A digest of the protocol:
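Normalized IC50 is the D10 P. falciparum IC50 multiplied by α. α is the compound's calculated vacuolar accumulation ratio divided by chloroquine's, both from measured pKa values, assuming vacuolar pH 5.5 and external pH 7.4.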

Some results are limits rather than exact numbers.

What is called IC50 is the concentration needed to halve the response being measured. With `CCN(CC)CCNc1ccnc2cc(C(F)(F)F)ccc12`, in data set [1], the “Log K” value is 4.67. For the same molecule, the pKa came out at 7.65 in data set [2] and 7.5 in data set [3]. Moreover, the half-inhibitory concentration (IC50) is 99 nM in the data set on Plasmodium falciparum and 48 nM in data set [4].
The matching figures for `CCN(CC)CCNc1ccnc2cc(Br)ccc12`: 4.99, 7.97, 7.93, 36 nM and 28 nM.
With `CCN(CC)CCNc1ccnc2ccccc12`, the “Log K” value in data set [1] amounted to 4.75. Further, the pKa in data set [2] came to 9.42; in data set [3] it was 7.96. For the same molecule, the IC50 with Plasmodium falciparum is 1060 nM; in data set [4], 892 nM.
The matching figures for `CCN(CC)CCNc1ccnc2cc(C)ccc12`: 4.86, 9.51, 8.12, 82 nM and 74 nM.
The matching figures for `CCN(CC)CCNc1ccnc2cc(I)ccc12`: 5.02, 7.79, 7.48, 35 nM and 17 nM.
With `CCN(CC)CCNc1ccnc2cc(F)ccc12`, the “Log K” value in data set [1] was 4.6. Also, the pKa in data set [2] was 9.24; in data set [3] it was 7.62. For the same molecule, the IC50 in the data set with Plasmodium falciparum came to 138 nM; in data set [4], 92 nM.
On to `CCN(CC)CCNc1ccnc2cc([N+](=O)[O-])ccc12`, for which the “Log K” value in data set [1] is given as 4.65. Also, the pKa in data set [2] is 8.8; in data set [3], 6.28. Moreover, the 50% inhibitory concentration (IC50) in the data set on Plasmodium falciparum was determined as 325 nM; in data set [4] it was 28 nM.
The matching figures for `CCN(CC)CCNc1ccnc2cc(Cl)ccc12`: 5.81, 8.83, 7.56, 37 nM and 23 nM.
For the molecule `CCN(CC)CCNc1ccnc2cc(O)ccc12`, the “Log K” value in data set [1] was 4.48. Further, the pKa in data set [2] turned out to be 8.95; in data set [3], 6.82. The concentration for half-maximal inhibition (IC50) in the data set on Plasmodium falciparum came out at 3070 nM; in data set [4] it was 700 nM.
The matching figures for `CCN(CC)CCNc1ccnc2cc(OC)ccc12`: 4.83, 9.5, 8.09, 448 nM and 399 nM.
For `CCN(CC)CCNc1ccnc2cc(N)ccc12`, in data set [1], the “Log K” value is on record as 4.35. The results for the pKa in data set [2] and in data set [3] were 10 and 8.36, respectively. In addition, the figures for the half-maximal inhibitory concentration (IC50) (in the data set with Plasmodium falciparum; in data set [4]) were > 5000 nM and > 4830 nM, respectively.
